Laboratory results as given in the array DNA melting data of Ke et al. (doi:10.1101/2024.01.08.574731).

Columns and labels:
[1] = folding enthalpy; higher = less favourable; fluorescence melt of hairpins on a sequencing array, two-state fit; details: sodium 0.088 M
Summary of the method: (§1)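 Folding enthalpy and melting temperature were estimated with bootstrapped two-state fits and combined across four replicates by inverse-variance weighting, with fitted temperatures raised by 9.35 °C to match UV melts. The data were Cy3 fluorescence of library hairpins, with annealed Cy3 and quencher oligos, on a sequenced MiSeq flow cell in 50 mM Na-HEPES pH 8.0, 25 mM NaCl, imaged in 2.5 °C steps up to 60 °C and normalised to pre-quench Cy3 and control constructs.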

[2] = melting temperature; fluorescence melt of hairpins on a sequencing array, two-state fit, raised by 9.35 °C to match UV melts; details: sodium 0.088 M
Summary of the method: as §1

Row | Sequence | folding enthalpy [1] | Tm [2]
1 | GATCTACTAGTAGATC ((((((....)))))) | -46.8 kcal/mol | 51.7 °C
2 | GATCTACTCCTAGATC ((((((....)))))) | -33 kcal/mol | 39.5 °C
3 | GATCTAGACTAGATC ((((((...)))))) | -36.6 kcal/mol | 40.8 °C
4 | GATCTAGATCTAGATC ((((((....)))))) | -37.3 kcal/mol | 47.5 °C
5 | GATCTAGATTTAGATC ((((((....)))))) | -28.4 kcal/mol | 38.4 °C
6 | GATCTAGCATAGATC ((((((...)))))) | -36.5 kcal/mol | 50.8 °C
7 | GATCTAGCTTTAGATC ((((((....)))))) | -26.7 kcal/mol | 38.8 °C
8 | GATCTAGGAAACTAGATC (((((((....))))))) | -43.1 kcal/mol | 51.9 °C
9 | GATCTAGGAAACTGGATC ((((.((....)).)))) | -34 kcal/mol | 41.8 °C
10 | GATCTAGGCTAGATC ((((((...)))))) | -55.2 kcal/mol | 45.5 °C
11 | GATCTAGGTTTAGATC ((((((....)))))) | -28.5 kcal/mol | 41.1 °C
12 | GATCTAGTCGTAGATC ((((((....)))))) | -27.9 kcal/mol | 44.3 °C
13 | GATCTAGTCTTAGATC ((((((....)))))) | -39.3 kcal/mol | 45 °C
14 | GATCTAGTGCTAGATC ((((((....)))))) | -31.1 kcal/mol | 44.3 °C
15 | GATCTAGTGTAGATC ((((((...)))))) | -26.4 kcal/mol | 38.5 °C
16 | GATCTAGTTTAGATC ((((((...)))))) | -30.3 kcal/mol | 40.7 °C
17 | GATCTATAAGTAGATC ((((((....)))))) | -35.6 kcal/mol | 41.6 °C
18 | GATCTATAATTAGATC ((((((....)))))) | -25.5 kcal/mol | 39.9 °C
19 | GATCTATATGTAGATC ((((((....)))))) | -35.4 kcal/mol | 45.5 °C
20 | GATCTATCACTAGATC ((((((....)))))) | -31.9 kcal/mol | 38.6 °C
21 | GATCTATCAGTAGATC ((((((....)))))) | -32.5 kcal/mol | 40.4 °C
22 | GATCTATGAATAGATC ((((((....)))))) | -32.6 kcal/mol | 43.2 °C
23 | GATCTATGCGTAGATC ((((((....)))))) | -41.5 kcal/mol | 48.2 °C
24 | GATCTATGCTAGATC ((((((...)))))) | -23.4 kcal/mol | 40.4 °C

Row | Sequence | folding enthalpy [1] | Tm [2]
25 | GATCTATGGTAGATC ((((((...)))))) | -28.9 kcal/mol | 36.9 °C
26 | GATCTATGTGTAGATC ((((((....)))))) | -49.8 kcal/mol | 48 °C
27 | GATCTATTAGTAGATC ((((((....)))))) | -33.8 kcal/mol | 44.4 °C
28 | GATCTATTATAGATC ((((((...)))))) | -33.4 kcal/mol | 41.9 °C
29 | GATCTATTCATAGATC ((((((....)))))) | -35.8 kcal/mol | 49.9 °C
30 | GATCTATTCCTAGATC ((((((....)))))) | -29.9 kcal/mol | 40.4 °C
31 | GATCTATTGGTAGATC ((((((....)))))) | -30.4 kcal/mol | 44.2 °C
32 | GATCTATTGTTAGATC ((((((....)))))) | -35.9 kcal/mol | 42.5 °C
33 | GATCTATTTTAGATC ((((((...)))))) | -32.7 kcal/mol | 41.7 °C
34 | GATCTCAAAGAGATC ((((((...)))))) | -37.6 kcal/mol | 55.2 °C
35 | GATCTCAACAGAGATC ((((((....)))))) | -44.3 kcal/mol | 54.9 °C
36 | GATCTCAATAGAGATC ((((((....)))))) | -38.5 kcal/mol | 53.3 °C
37 | GATCTCAATCGAGATC ((((((....)))))) | -43.7 kcal/mol | 52.2 °C
38 | GATCTCAATTGAGATC ((((((....)))))) | -38 kcal/mol | 53.1 °C
39 | GATCTCACAGGAGATC ((((((....)))))) | -34 kcal/mol | 51.7 °C
40 | GATCTCACCGAGATC ((((((...)))))) | -36.5 kcal/mol | 55.2 °C
41 | GATCTCACGAGAGATC ((((((....)))))) | -39.5 kcal/mol | 52.3 °C
42 | GATCTCACGCGAGATC ((((((....)))))) | -41.7 kcal/mol | 52.7 °C
43 | GATCTCAGGTGAGATC ((((((....)))))) | -32.2 kcal/mol | 53.6 °C
44 | GATCTCATACGAGATC ((((((....)))))) | -37.8 kcal/mol | 52.6 °C
45 | GATCTCCAACGAGATC ((((((....)))))) | -39.3 kcal/mol | 49.8 °C
46 | GATCTCCACTGAGATC ((((((....)))))) | -40.7 kcal/mol | 51.7 °C
47 | GATCTCCAGCGAGATC ((((((....)))))) | -30.6 kcal/mol | 50 °C
48 | GATCTCCCACGAGATC ((((((....)))))) | -40.3 kcal/mol | 50.5 °C

Row | Sequence | folding enthalpy [1] | Tm [2]
49 | GATCTCCCGAAAGGGATC (((..(((....)))))) | -9.21 kcal/mol | 29.6 °C
50 | GATCTCCCGCGAGATC ((((((....)))))) | -32.3 kcal/mol | 52.7 °C
51 | GATCTCCCGTGAGATC ((((((....)))))) | -35.4 kcal/mol | 52.5 °C
52 | GATCTCCGAAAGGATATC (((.(((....))).))) | -31.9 kcal/mol | 39.3 °C
53 | GATCTCCGAGGAGATC ((((((....)))))) | -37.8 kcal/mol | 60.4 °C
54 | GATCTCCGCTGAGATC ((((((....)))))) | -32.5 kcal/mol | 53.1 °C
55 | GATCTCCGGTGAGATC ((((((....)))))) | -35.5 kcal/mol | 52 °C
56 | GATCTCCTGGAGATC ((((((...)))))) | -37.3 kcal/mol | 53.2 °C
57 | GATCTCCTTGAGATC ((((((...)))))) | -40.6 kcal/mol | 54.4 °C
58 | GATCTCGACAGAGATC ((((((....)))))) | -41.9 kcal/mol | 66.8 °C
59 | GATCTCGAGGGAGATC ((((((....)))))) | -19.9 kcal/mol | 51.7 °C
60 | GATCTCGCACGAGATC ((((((....)))))) | -44.6 kcal/mol | 61 °C
61 | GATCTCGCCGAGATC ((((((...)))))) | -37 kcal/mol | 55.2 °C
62 | GATCTCGCGAAAGCGATC (((..(((....)))))) | -5.91 kcal/mol | 28.1 °C
63 | GATCTCGGCGAGATC ((((((...)))))) | -35.8 kcal/mol | 59.6 °C
64 | GATCTCGGGCGAGATC ((((((....)))))) | -30.4 kcal/mol | 55.2 °C
65 | GATCTCTAAAGAGATC ((((((....)))))) | -33.4 kcal/mol | 51.4 °C
66 | GATCTCTACTGAGATC ((((((....)))))) | -41.6 kcal/mol | 53.2 °C
67 | GATCTCTAGCGAGATC ((((((....)))))) | -23.1 kcal/mol | 49.9 °C
68 | GATCTCTATTGAGATC ((((((....)))))) | -39.1 kcal/mol | 53 °C
69 | GATCTCTCCTGAGATC ((((((....)))))) | -39.3 kcal/mol | 55 °C
70 | GATCTCTCTCGAGATC ((((((....)))))) | -37.2 kcal/mol | 52 °C
71 | GATCTCTGCGAGATC ((((((...)))))) | -19.3 kcal/mol | 52.8 °C
72 | GATCTCTGCTGAGATC ((((((....)))))) | -45.9 kcal/mol | 53.7 °C

Row | Sequence | folding enthalpy [1] | Tm [2]
73 | GATCTCTTCCGAGATC ((((((....)))))) | -37 kcal/mol | 52.3 °C
74 | GATCTCTTCGAGATC ((((((...)))))) | -36.9 kcal/mol | 55.4 °C
75 | GATCTGAAAAGATC (((((....))))) | -28.2 kcal/mol | 45.6 °C
76 | GATCTGAAATCAGATC ((((((....)))))) | -36.1 kcal/mol | 45.1 °C
77 | GATCTGAACACAGATC ((((((....)))))) | -34.7 kcal/mol | 48.4 °C
78 | GATCTGAATTCAGATC ((((((....)))))) | -41.6 kcal/mol | 50.2 °C
79 | GATCTGACCCCAGATC ((((((....)))))) | -34.3 kcal/mol | 45.8 °C
80 | GATCTGACCGCAGATC ((((((....)))))) | -27.4 kcal/mol | 48 °C
81 | GATCTGACGGCAGATC ((((((....)))))) | -49.4 kcal/mol | 51.4 °C
82 | GATCTGACTCAGATC ((((((...)))))) | -33.7 kcal/mol | 46.8 °C
83 | GATCTGAGACAGATC ((((((...)))))) | -42.3 kcal/mol | 46.8 °C
84 | GATCTGAGGCCAGATC ((((((....)))))) | -35.8 kcal/mol | 47.1 °C
85 | GATCTGAGTCAGATC ((((((...)))))) | -36.5 kcal/mol | 47.5 °C
86 | GATCTGATATCAGATC ((((((....)))))) | -40.1 kcal/mol | 51 °C
87 | GATCTGATGCAGATC ((((((...)))))) | -34.5 kcal/mol | 48 °C
88 | GATCTGATGTCAGATC ((((((....)))))) | -53.1 kcal/mol | 49.1 °C
89 | GATCTGATTTCAGATC ((((((....)))))) | -34.4 kcal/mol | 51.4 °C
90 | GATCTGCAAGCAGATC ((((((....)))))) | -40.2 kcal/mol | 57.6 °C
91 | GATCTGCACCAGATC ((((((...)))))) | -41.8 kcal/mol | 47.9 °C
92 | GATCTGCAGCAGATC ((((((...)))))) | -35 kcal/mol | 49.2 °C
93 | GATCTGCAGTCAGATC ((((((....)))))) | -34.5 kcal/mol | 49.2 °C
94 | GATCTGCCACCAGATC ((((((....)))))) | -35.1 kcal/mol | 48.7 °C
95 | GATCTGCCTCCAGATC ((((((....)))))) | -32.6 kcal/mol | 46.3 °C
96 | GATCTGCCTGCAGATC ((((((....)))))) | -43.3 kcal/mol | 62.6 °C
